In ChEMBL document CHEMBL1158357, “Synthesis of [1,2,4]triazolo[1,5-a]pyridines of potential PGE2 inhibitory properties” (2009):

What was measured:
Rattus norvegicus [1] = test: Antiinflammatory activity in Wistar albino rat assessed as inhibition of carrageenan-induced paw edema volume at 50 mg/kg, po administered 1 hr prior to carrageenan challenge measured after 1 hr; type: functional
Rattus norvegicus [2] = test: Antiinflammatory activity in Wistar albino rat assessed as inhibition of carrageenan-induced paw edema volume at 50 mg/kg, ip administered 1 hr prior to carrageenan challenge measured after 4 hrs; settings: route intraperitoneal
Rattus norvegicus [3] = test: Antiinflammatory activity in Wistar albino rat assessed as inhibition of carrageenan-induced paw edema volume at 50 mg/kg, po administered 1 hr prior to carrageenan challenge measured after 3 hrs; type: functional
Rattus norvegicus [4] = test: Antiinflammatory activity in Wistar albino rat assessed as inhibition of carrageenan-induced paw edema volume at 50 mg/kg, ip administered 1 hr prior to carrageenan challenge measured after 2 hrs; parameters: scale not given: the % may be the effect or the level left; settings: route intraperitoneal
Rattus norvegicus [5] = test: Antiinflammatory activity in Wistar albino rat assessed as inhibition of carrageenan-induced paw edema volume at 50 mg/kg, po administered 1 hr prior to carrageenan challenge measured after 2 hrs; type: functional
Rattus norvegicus [6] = test: Antiinflammatory activity in Wistar albino rat assessed as inhibition of carrageenan-induced paw edema volume at 50 mg/kg, po administered 1 hr prior to carrageenan challenge measured after 4 hrs relative to indomethacin; type: functional; parameters: scale not given: the % may be the effect or the level left
Rattus norvegicus [7] = test: Antiinflammatory activity in Wistar albino rat assessed as inhibition of carrageenan-induced paw edema volume at 50 mg/kg, ip administered 1 hr prior to carrageenan challenge measured after 3 hrs; parameters: scale not given: the % may be the effect or the level left; settings: route intraperitoneal
Rattus norvegicus [8] = test: Antiinflammatory activity in Wistar albino rat assessed as inhibition of carrageenan-induced paw edema volume at 50 mg/kg, ip administered 1 hr prior to carrageenan challenge measured after 1 hr; parameters: scale not given: the % may be the effect or the level left; settings: route intraperitoneal
Rattus norvegicus [9] = test: Antiinflammatory activity in Wistar albino rat assessed as inhibition of carrageenan-induced paw edema volume at 50 mg/kg, po administered 1 hr prior to carrageenan challenge measured after 4 hrs; parameters: scale not given: the % may be the effect or the level left
Rattus norvegicus [10] = test: Antiinflammatory activity against carrageenan-induced inflammation in albino rat air pouch model assessed as PGE2 level at 50 mg/kg, po administered […] before carrageenan challenge measured after 6 hrs; type: functional
In short: (§1)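 Male albino rats (200–250 g), 6 per group. A dorsal air pouch was made with 20 ml air s.c. on day 1, 10 ml two days later and 10 ml on day 5. Next day, rats were dosed orally in saline with a few drops of Tween 80 (controls: sterile saline), then given 2 ml 1% carrageenan in saline into the pouch. Exudate was aspirated 6 h later under ether, stored at -20 °C, and PGE2 measured by ELISA kit.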

Rattus norvegicus [11] = test: Antiinflammatory activity against carrageenan-induced inflammation in albino rat air pouch model assessed as PGE2 level at 10 mg/kg, po administered […] before carrageenan challenge measured after 6 hrs; type: functional; in short: as §1

Row | SMILES | Activity (Rattus norvegicus [1]) [mL] | Activity (Rattus norvegicus [2]) [mL] | Activity (Rattus norvegicus [3]) [mL] | Activity (Rattus norvegicus [4]) [%] | Activity (Rattus norvegicus [5]) [mL] | Activity (Rattus norvegicus [6]) [%] | Activity (Rattus norvegicus [7]) [%] | Activity (Rattus norvegicus [8]) [%] | Activity (Rattus norvegicus [9]) [%] | Activity (Rattus norvegicus [10]) [pg/mL] | Activity (Rattus norvegicus [11]) [pg/mL]
1 | Cn1c([S-])n[n+]2c(N)c(C#N)c(-c3ccccc3OCCCOc3ccccc3-c3c(C#N)c(N)[n+]4nc([S-])n(C)c4c3C#N)c(C#N)c12 | 0.19 | 0.175 | 0.307 | 22.6 | 0.257 | 110.9 | 41 | 8.2 | 75.2 | 92.17 | 
2 | CCn1c([S-])n[n+]2c(N)c(C#N)c(-c3ccccc3OCCOc3ccccc3-c3c(C#N)c(N)[n+]4nc([S-])n(CC)c4c3C#N)c(C#N)c12 | 0.188 | 0.16 | 0.312 | 30.1 | 0.232 | 114 | 40 | 9.2 | 77.3 | 87.67 | 
3 | N#Cc1c(-c2ccc(N3CCCCC3)cc2)c(C#N)c2n(Cc3ccccc3)c([S-])n[n+]2c1N | 0.192 | 0.23 | 0.313 | 2.1 | 0.325 | 99.4 | 39.8 | 7.2 | 67.4 | 102.33 | 
4 | N#Cc1c(-c2ccc(N3CCOCC3)cc2)c(C#N)c2n(Cc3ccccc3)c([S-])n[n+]2c1N | 0.207 | 0.428 | 0.485 | 1.2 | 0.328 | 58 | 6.7 | 0 | 39.3 |  | 
5 | CN1CCN(c2ccc(-c3c(C#N)c(N)[n+]4nc([S-])n(C)c4c3C#N)cc2)CC1 | 0.172 | 0.447 | 0.322 | 13.6 | 0.287 | 54 | 38.1 | 16.9 | 36.6 |  | 
6 | C=CCn1c([S-])n[n+]2c(N)c(C#N)c(-c3ccc(N4CCOCC4)cc3)c(C#N)c12 | 0.188 | 0.278 | 0.387 | 19.3 | 0.268 | 89.4 | 25.6 | 9.2 | 60.6 |  | 
7 | Cn1c([S-])n[n+]2c(N)c(C#N)c(-c3ccccc3OCCOc3ccccc3-c3c(C#N)c(N)[n+]4nc([S-])n(C)c4c3C#N)c(C#N)c12 | 0.097 | 0.292 | 0.37 | 11.7 | 0.293 | 86.4 | 28.8 | 53.1 | 58.6 |  | 
8 | Cn1c([S-])n[n+]2c(N)c(C#N)c(-c3ccc(N4CCOCC4)cc3)c(C#N)c12 | 0.203 | 0.385 | 0.303 | 17.2 | 0.275 | 67 | 41.7 | 1.9 | 45.4 |  | 
9 | Cn1c([S-])n[n+]2c(N)c(C#N)c(-c3ccc(N4CCCCC4)cc3)c(C#N)c12 | 0.202 | 0.345 | 0.353 | 10.2 | 0.298 | 75.4 | 32.1 | 2.4 | 51.1 |  | 
10 | CCn1c([S-])n[n+]2c(N)c(C#N)c(-c3ccc(N4CCCCC4)cc3)c(C#N)c12 | 0.142 | 0.272 | 0.23 | 66.9 | 0.11 | 90.6 | 55.8 | 31.4 | 61.4 |  | 
11 | C=CCn1c([S-])n[n+]2c(N)c(C#N)c(-c3ccc(N4CCCCC4)cc3)c(C#N)c12 | 0.16 | 0.222 | 0.338 | 7.5 | 0.307 | 101 | 35 | 22.7 | 68.5 | 94.5 | 
12 | CCn1c([S-])n[n+]2c(N)c(C#N)c(-c3ccc(N4CCOCC4)cc3)c(C#N)c12 | 0.118 | 0.317 | 0.322 | 30.1 | 0.232 | 81.1 | 38.1 | 43 | 55 |  | 
13 | COc1ccc2c(c1)c(CC(=O)O)c(C)n2C(=O)c1ccc(Cl)cc1 [INDOMETHACIN] | 0.09 | 0.227 | 0.18 | 52.4 | 0.158 |  | 65.4 | 56.5 | 67.8 |  | 98.33
